Experimental data pooled from the literature.
Protocols differ between the studies behind these lines. pIC50, pKd, pKi: −log10 of the molar value.
ST14: Suppressor of tumorigenicity 14 protein (ST14, Homo sapiens, UniProt Q9Y5Y6)
ERG11: Lanosterol 14-alpha demethylase (ERG11, Candida albicans, UniProt P10613)
Integrin alpha-V/beta-6: Integrin alpha-V/beta-6 (Homo sapiens, UniProt P06756+P18564)
HTR7: 5-hydroxytryptamine receptor 7 (HTR7, Homo sapiens, UniProt P34969)

COCCC(=O)N[C@@H](CCC(N)=O)C(=O)N[C@@H](Cc1ccccc1)C(=O)N[C@@H](CCCNC(=N)N)C(=O)c1nc2ccccc2s1  pKi (ST14; cell-free assay): 9.03
OC(COc1ccc(-c2nnco2)cc1)CN1CCN(CC(O)COc2ccc(-c3nnco3)cc2)CC1 (centres unmarked)  pIC50 (ERG11; enzyme activity, inhibitor, mass spectrometry): < 4.30
Cc1cc(O)c2c(=O)c3c(O)cc(O)c4c5c(O)cc(O)c6c(=O)c7c(O)cc(C)c8c1c2c(c34)c(c78)c65  pKd (Calreticulin (CALR, Homo sapiens, UniProt P27797); binding, MST): 5.43
CC(C)(NC(=O)[C@@H](N)CS)C(=O)N[C@@H](CO)C(=O)N[C@@H](CCCNC(=N)N)C(=O)NCC(=O)N[C@@H](CC(=O)O)C(=O)N[C@@H](Cc1c(F)c(F)c(F)c(F)c1F)C(=O)N1CCC(F)(F)C[C@H]1C(N)=O  pKd (Integrin alpha-V/beta-6; binding, BLI): 4.15
O=S(=O)(c1ccc(OCC(O)CN2CCCC2)c(Cl)c1)c1ccc(OCC(O)CN2CCCC2)c(Cl)c1 (centres unmarked)  pIC50 (ERG11; enzyme activity, inhibitor, mass spectrometry): < 4.30
CC1=CC(=O)[C@@H](O)[C@]2(C)[C@H]3[C@@H](O)[C@H](O)[C@@]4(C)OC[C@@]35[C@@H](C[C@@H]12)OC(=O)[C@H](O)[C@]54O  pKd (Serine/threonine-protein kinase pim-1 (PIM1, Homo sapiens, UniProt P11309); binding, SPR): 5.18
CS(=O)(=O)N[C@@H](CCC(N)=O)C(=O)N[C@@H](Cc1ccccc1)C(=O)N[C@@H](CCCNC(=N)N)C(=O)c1nccs1  pKi (ST14; cell-free assay): 7.77
CCCCC1CNC2CCc3ccc(OC)cc3C12 (racemic)  pKi (HTR7; ligand displacement, radioligand): 6.23
C[C@@H](O)[C@H](NC(=O)C(C)(C)NC(=O)[C@@H](N)CS)C(=O)N[C@@H](CCCNC(=N)N)C(=O)NCC(=O)N[C@@H](CC(=O)O)C(=O)N[C@@H](Cc1cccnc1)C(=O)N1CC(F)(F)C[C@H]1C(N)=O  pKd (Integrin alpha-V/beta-6; binding, BLI): 4.26
COc1cc2c(cc1OC)CN(CCc1ccc(NC(=O)c3cccc4c(=O)c5cccc(OC)c5[nH]c34)cc1)CC2  pKi (HTR7; cell-free assay): 6.63
CCN1CCN(Cc2ccc(Nc3ncc(F)c(-c4cc(F)c5nc6n(c5c4)[C@H](C)CCC6)n3)nc2)CC1  pIC50 (Multidrug and toxin extrusion protein 1 (SLC47A1, Homo sapiens, UniProt Q96FL8); enzyme activity, inhibitor): 7.67
